Measurements of several laboratories.
Target: LIM domain kinase 1 (LIMK1, Homo sapiens, UniProt P53667)

| Compound | effect on | action | technique | concentration | quantity | result |
| --- | --- | --- | --- | --- | --- | --- |
| COc1cc(Nc2c(C#N)cnc3cc(OCCCN4CCN(C)CC4)c(OC)cc23)c(Cl)cc1Cl | cell-free assay |  |  | 0.5 µM | remaining signal | 96.4% |
| Cn1nc(C(F)(F)F)cc1-c1cnc(N2CCc3cc(S(=O)(=O)Nc4c(F)cc(Cl)cc4F)cc(N4CCCC4=O)c32)nc1 | cell-free assay |  | competition with immobilised ligand | 1 µM | remaining binding | 100% |
| Cn1cnc(Br)c1C1=CN(c2ncnc3[nH]cnc23)CCS1 | enzyme activity | inhibitor | radiometric | 50 nM | inhibition | 15.2% |
| O=C(O)[C@@H]1[C@@H](Cn2nnc3ccccc3c2=O)CC[C@H]1C(=O)c1ccc(OCCC2CCOCC2)cc1 | cell-free assay |  | competition with immobilised ligand | 1 µM | remaining binding | 100% |
| Oc1ccc(-c2nc(-c3ccncc3)c(-c3ccc(F)cc3)[nH]2)cc1 | cell-free assay |  |  | 0.5 µM | remaining signal | 91.4% |
| CNC(=O)c1ccc(Nc2ncc(C(F)(F)F)c(NCc3nccnc3N(C)S(C)(=O)=O)n2)cc1 | cell-free assay |  | competition with immobilised ligand | 0.1 µM | remaining binding | 100% |
| CC(C)(C)c1nc2c(s1)c1nc(N)ncc1c1ccc(NS(=O)(=O)c3c(F)cccc3F)c(F)c12 | enzyme activity | inhibitor | radiometric | 1 µM | remaining activity | 100% |
| COc1cc(Cl)c(C(=O)N[C@@H](CN[C@H]2CC[C@@H](N)CC2)Cc2ccc(C#N)cc2)cc1-c1ccc(CN[C@H](C)c2ccc(C)cc2)o1 | enzyme activity | inhibitor |  | 1 µM | remaining activity | 100% |
| CCOC(=O)c1cc2cc(-c3cc(C(=O)NCc4ccc(C(=O)O)cc4)nn3C)ccc2[nH]1 | cell-free assay |  | competition with immobilised ligand | 0.1 µM | remaining binding | 100% |
| C[C@@H]1CCN(C(=O)CC#N)C[C@@H]1N(C)c1ncnc2[nH]ccc12 | cell-free assay | inhibitor |  | 0.5 µM | remaining signal | 82% |
| CCCOc1ccc(OC)c(F)c1C(=O)c1ccc(C(=O)N[C@@H]2CNC[C@H]2NC(=O)c2ccc3[nH]ncc3c2)cc1 | enzyme activity | inhibitor |  | 10 µM | remaining activity | 73% |
| CN([C@@H]1CCc2c(CC(=O)O)c3ccccc3n2C1)S(=O)(=O)c1ccc(F)cc1 | cell-free assay |  | competition with immobilised ligand | 1 µM | remaining binding | 100% |
| Cc1ccc(C(=O)Nc2ccc(CN3CCN(C)CC3)c(C(F)(F)F)c2)cc1C#Cc1cnc2cccnn12 | enzyme activity | inhibitor |  | 23.5 nM | remaining activity | 99% |
| CCN(CC)CCNC(=O)c1c(C)[nH]c(/C=C2\C(=O)Nc3ccc(F)cc32)c1C | enzyme activity | inhibitor |  | 10 µM | inhibition | 39% |
| O=C(Nc1cnn(-c2csc(C(=O)NC3COC3)c2)c1)Nc1ccccc1Cl | enzyme activity | inhibitor |  | 5 µM | remaining activity | 96.2% |
| CNC(=O)c1cc(Oc2ccc(NC(=O)Nc3ccc(Cl)c(C(F)(F)F)c3)cc2)ccn1 | enzyme activity | inhibitor |  | 0.3 µM | inhibition | 29% |
| CC(C)(O)[C@H]1CC[C@H](Nc2ccc3ncc(-c4cccc(C(F)(F)F)c4)n3n2)CC1 | enzyme activity | inhibitor |  | 1 µM | remaining activity | 76.3% |
| CCCOc1ccc([C@@H]2[C@@H](C(=O)O)[C@H](c3ccc4c(c3)OCO4)CN2CC(=O)Nc2c(CC)cccc2CC)cc1 | cell-free assay |  | competition with immobilised ligand | 1 µM | remaining binding | 90% |
| CNC(=O)c1cc2c(Oc3ccc(NC(=O)C4(C(=O)Nc5ccc(F)cc5)CC4)cc3)ccnc2cc1OC | enzyme activity | inhibitor | radiometric | 1 µM | inhibition | 74% |
| O=C(Nc1cnn(-c2csc(C(=O)NC3COC3)c2)c1)Nc1c(F)cccc1Cl | enzyme activity | inhibitor |  | 5 µM | remaining activity | 104% |
